Laboratory results taken from ChEMBL document CHEMBL1921672, “Design, synthesis, and qualitative structure-activity evaluations of novel β-secretase inhibitors as potential Alzheimer's drug leads” (J Med Chem, 2011).

Assays:
[1] = target: T1, Beta-secretase 1 (Homo sapiens, UniProt P56817); assay: Inhibition of BACE1 expressing APP Swedish mutant using rhodamine-labeled EVNLDAEFK-quencher as substrate after 60 mins by Michaelis-Menten equation
Outline: (§1)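 Same FRET set-up (750 nM peptide substrate, KM 20 μM, 1 U/mL enzyme, pH 4.5 acetate, 60 min, 25 °C). Apparent KI derived from steady-state rates with and without inhibitor (vI, v0), then converted to absolute KI by correcting for substrate concentration and KM.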

[2] = target: T2, Beta-secretase 2 (Homo sapiens, UniProt Q9Y5Z0); assay: Inhibition of BACE2 expressing APP Swedish mutant using rhodamine-labeled EVNLDAEFK-quencher as substrate after 60 mins by Michaelis-Menten equation; outline: as §1
T2 sequence (Q9Y5Z0 63-518 limits assumed, stated change not applied): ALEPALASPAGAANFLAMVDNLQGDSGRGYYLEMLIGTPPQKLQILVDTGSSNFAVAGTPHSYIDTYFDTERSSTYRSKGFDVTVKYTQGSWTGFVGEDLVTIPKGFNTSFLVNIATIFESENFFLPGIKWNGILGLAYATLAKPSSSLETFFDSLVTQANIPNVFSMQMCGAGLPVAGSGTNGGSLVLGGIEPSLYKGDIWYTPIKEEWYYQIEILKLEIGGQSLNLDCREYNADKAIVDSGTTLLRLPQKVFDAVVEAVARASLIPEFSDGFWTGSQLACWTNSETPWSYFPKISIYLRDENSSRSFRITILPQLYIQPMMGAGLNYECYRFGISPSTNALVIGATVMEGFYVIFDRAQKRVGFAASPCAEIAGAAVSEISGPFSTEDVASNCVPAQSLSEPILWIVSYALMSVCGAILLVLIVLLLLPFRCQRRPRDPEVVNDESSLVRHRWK

[3] = target: T2, Beta-secretase 2; assay: Inhibition of BACE2 expressing APP Swedish mutant using rhodamine-labeled EVNLDAEFK-quencher as substrate after 60 mins by FRET analysis
[4] = target: T1, Beta-secretase 1; assay: Inhibition of BACE1 expressing APP Swedish mutant using rhodamine-labeled EVNLDAEFK-quencher as substrate after 60 mins by FRET analysis
[5] = target: T1, Beta-secretase 1; assay: Inhibition of BACE1 in human H4 cells expressing APP Swedish K595N and M596L double mutant assessed as inhibition of amyloid beta (1 to 40) production after 24 hrs by whole cell assay; assay type: cell-based; settings: pooled result: one value given for 2 cell lines, strains, targets or settings
Outline: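 H4 neuroglioma cells carrying human APP K595N/M596L, seeded at 2 × 10⁵ cells/well and grown 24 h, then given increasing compound concentrations overnight (1% DMSO negative control). Medium Aβ40 or Aβ42 measured by sandwich immunoassay: biotinylated 4G8 plus C-terminal-specific rabbit antibodies, electrochemiluminescence read-out. Viability checked by MTT (0.5 mg/mL, 3 h, 570 nm). EC50 as mean of ≥3 experiments ± SD.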

[6] = Selectivity ratio of IC50 for BACE2 to IC50 for BACE1
[7] = Aqueous solubility of the compound; assay type: physicochemical; settings: water
Outline: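 Solubility estimated by HPLC. Salt sonicated 48 h in water, filtered through 0.45 μm, injected after a five-point calibration (1.44–18.0 mg/mL standards in acetonitrile/methanol 50:50 v/v; least-squares linear fit; triplicate injections). Reversed-phase C18 column, UV detection at 280 nm. Solubility taken where recovery began to fall with rising concentration.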

T1 sequence (P56817 whole entry): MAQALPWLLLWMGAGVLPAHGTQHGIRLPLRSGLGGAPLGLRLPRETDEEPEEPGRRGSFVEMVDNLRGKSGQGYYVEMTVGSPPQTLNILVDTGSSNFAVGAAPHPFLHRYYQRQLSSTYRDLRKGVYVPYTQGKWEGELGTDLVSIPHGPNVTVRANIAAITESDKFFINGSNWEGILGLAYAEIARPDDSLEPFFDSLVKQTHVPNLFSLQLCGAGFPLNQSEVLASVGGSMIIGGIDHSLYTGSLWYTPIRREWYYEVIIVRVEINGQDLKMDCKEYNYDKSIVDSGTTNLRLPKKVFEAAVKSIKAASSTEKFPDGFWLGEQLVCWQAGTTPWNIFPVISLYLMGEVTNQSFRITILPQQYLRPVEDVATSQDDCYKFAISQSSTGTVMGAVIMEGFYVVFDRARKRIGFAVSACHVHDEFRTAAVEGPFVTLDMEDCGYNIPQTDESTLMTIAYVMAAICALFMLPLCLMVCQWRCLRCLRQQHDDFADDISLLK

`CC(C)(C)Nc1c(-c2ccc(-c3nc4ccc(F)cc4[nH]3)cc2)nc2ccccn12` gave a Ki [1] of 2390 nM, a Ki [2] of 3620 nM and an IC50 [3] of 3720 nM. It also gave an IC50 [4] of 2480 nM.

Work on `Fc1ccc2nc(-c3cccc(-c4cn5ccc(F)cc5n4)c3)[nH]c2c1` [listing 1 of 2 here] yielded a Ki [1] of 17 nM, a Ki [2] of 3570 nM and an EC50 [5] of 37 nM. The IC50 [3] was 3670 nM and the IC50 [4] was 18 nM.

In the case of `COc1ccc2[nH]c(-c3cc(C(=O)N[C@@H](C)c4ccccc4)cc(N(C)S(C)(=O)=O)c3)nc2c1`, the Ki [1] is reported as 525 nM, the Ki [2] is reported as 2350 nM and the Ratio IC50 [6] is reported as 5. It also gave an IC50 [3] of 2420 nM and an IC50 [4] of 545 nM.

Compound `COc1ccc2nc(-c3ccc(-c4nc5ccccn5c4NC(C)(C)C)cc3)[nH]c2c1` has a Ki [1] of 2160 nM, a Ki [2] of 2810 nM and an EC50 [5] of 2410 nM. For the same compound, the Ratio IC50 [6] was 1.3, the IC50 [3] was 2900 nM and the IC50 [4] was 2240 nM.

With `CC(C)(C)Nc1c(-c2cccc(-c3nc4ccccc4[nH]3)c2)nc2ccccn12` the Ki [1] was 495 nM, the Ki [2] was 3670 nM and the IC50 [3] was 3780 nM. The IC50 [4] was 514 nM.

Work on `Fc1ccc2nc(-c3cccc(-c4cn5ccccc5n4)c3)[nH]c2c1` yielded a Ki [1] of 34 nM, a Ki [2] of 3080 nM and an EC50 [5] of 120 nM. The IC50 [3] was 3170 nM and the IC50 [4] was 35 nM.

Compound `C[C@H](NC(=O)c1cc(-c2nc3ccccc3[nH]2)cc(N(C)S(C)(=O)=O)c1)c1ccccc1` has a Ki [1] of 1040 nM, a Ki [2] of 2070 nM and an IC50 [3] of 2130 nM. It also gave an IC50 [4] of 1080 nM.

For `C[C@H](NC(=O)c1cc(-c2nc3cc(F)ccc3[nH]2)cc(N(C)S(C)(=O)=O)c1)c1ccccc1`, the Ki [1] was 758 nM, the Ki [2] was 2070 nM and the EC50 [5] was 230 nM. The Ratio IC50 [6] was 5, the IC50 [3] was 2130 nM and the IC50 [4] was 786 nM.

Work on `C[C@H](NC(=O)c1cc(-c2nc(-c3ccccc3)c[nH]2)cc(N(C)S(C)(=O)=O)c1)c1ccccc1` yielded a Ki [1] of 304 nM, a Ki [2] of 1730 nM and an EC50 [5] of 450 nM. The IC50 [3] was 1790 nM and the IC50 [4] was 315 nM.

`COc1cccc(-c2cnc(-c3cc(C(=O)N[C@@H](C)c4ccccc4)cc(N(C)S(C)(=O)=O)c3)[nH]2)c1` gave a Ratio IC50 [6] of 30.

`COc1ccc2nc(-c3cccc(-c4nc5ccccn5c4NC(C)(C)C)c3)[nH]c2c1` gave a Ki [1] of 253 nM, a Ki [2] of 4000 nM and an EC50 [5] of 310 nM. For the same compound, the Ratio IC50 [6] was 23, the IC50 [3] was 4120 nM and the IC50 [4] was 178 nM.

`COc1ccc2nc(-c3cccc(-c4cn5ccccc5n4)c3)[nH]c2c1` gave a Ki [1] of 25 nM, a Ki [2] of 3220 nM and an EC50 [5] of 30 nM. The IC50 [3] was 3320 nM and the IC50 [4] was 26 nM.

`CC(C)(C)Nc1c(-c2cccc(-c3nc4ccc(F)cc4[nH]3)c2)nc2ccccn12` showed a Ki [1] of 301 nM, a Ki [2] of 4110 nM and an EC50 [5] of 930 nM. It also gave an IC50 [3] of 4230 nM and an IC50 [4] of 312 nM.

`COc1cccc(-c2c[nH]c(-c3cc(C(=O)N[C@@H](C)c4ccccc4)cc(N(C)S(C)(=O)=O)c3)n2)c1` showed a Ki [1] of 62 nM, a Ki [2] of 2280 nM and an EC50 [5] of 179 nM. The IC50 [3] was 2350 nM and the IC50 [4] was 77 nM.

For `c1cc(-c2cn3ccccc3n2)cc(-c2nc3ccccc3[nH]2)c1`, the Ki [1] was 926 nM, the Ki [2] was 3780 nM and the EC50 [5] was 1550 nM. It also gave an IC50 [3] of 3890 nM and an IC50 [4] of 961 nM.

Compound `Cl.Fc1ccc2nc(-c3cccc(-c4cn5ccc(F)cc5n4)c3)[nH]c2c1` has a solubility [7] of 10000 µg/mL.

`Fc1ccc2nc(-c3cccc(-c4cn5ccc(F)cc5n4)c3)[nH]c2c1` [listing 2 of 2 here] gave a Ratio IC50 [6] of 204.

For `C[C@H](NC(=O)c1cc(-c2ncc(-c3cccc(F)c3)[nH]2)cc(N(C)S(C)(=O)=O)c1)c1ccccc1`, the Ki [1] was 180 nM, the Ki [2] was 1820 nM and the IC50 [3] was 1870 nM. It also gave an IC50 [4] of 187 nM.

Work on `CC(C)(C)Nc1c(-c2ccc(-c3nc4ccccc4[nH]3)cc2)nc2ccccn12` yielded a Ki [1] of 5310 nM, a Ki [2] of 5510 nM and an IC50 [3] of 5680 nM. For the same compound, the IC50 [4] was 5510 nM.
